Key:
[1] = biological target: D(2) dopamine receptor (Rattus norvegicus) (UniProt P61169); experiment: Binding affinity at dopamine receptor D2 from rat by spiropiperidone displacement.
Summary of the method: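 D2 receptor binding was read as % displacement of spiropiperidone, with test compound at 1000 nM unless stated otherwise. IC50 values used at least five concentrations per compound in triplicate. Each value is the mean of two replicate experiments differing by 5% or less.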

Mus musculus [2] = experiment: Antagonism of apomorphine induced climbing was determined in female swiss -Webster mice after (po) administration of 20 mg/kg; assay type: functional
Summary of the method: (§1)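 Female Swiss-Webster mice (about 20 g) were fasted about 24 h, then given test compound or vehicle ip or po (N = 20 per group). Vehicle was 0.5% w/w hydroxypropylmethylcellulose with 0.1% w/w Tween 80 in water. After 30 min, mice received apomorphine HCl 1.25 mg/kg sc. At 13 min, each mouse was watched for 1 min; score was mean of highest and lowest rung of 27. Groups were compared with vehicle by Student's t-test.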

Mus musculus [3] = experiment: Antagonism of apomorphine induced climbing was determined in female swiss -Webster mice after (po) administration of 5 mg/kg; assay type: functional; summary of the method: as §1
Mus musculus [4] = experiment: Antagonism of apomorphine induced climbing was determined in female swiss -Webster mice after (p.o.) +SKF525A administration of 10 mg/kg; assay type: functional; details: route oral; summary of the method: as §1
Mus musculus [5] = experiment: Antagonism of apomorphine induced climbing was determined in female swiss -Webster mice after (p.o.) +SKF525A administration of 20 mg/kg; assay type: functional; details: route oral; summary of the method: as §1
Mus musculus [6] = experiment: Antagonism of apomorphine induced climbing was determined in female swiss -Webster mice after (ip) administration of 10 mg/kg; assay type: functional; summary of the method: as §1
Mus musculus [7] = experiment: Antagonism of apomorphine induced climbing was determined in female swiss -Webster mice after (ip) administration of 2.5 mg/kg; assay type: functional; summary of the method: as §1
Mus musculus [8] = experiment: Antagonism of apomorphine induced climbing was determined in female swiss -Webster mice after (ip) administration of 20 mg/kg; assay type: functional; summary of the method: as §1
Mus musculus [9] = experiment: Antagonism of apomorphine induced climbing was determined in female swiss -Webster mice after (ip) administration of 5 mg/kg; assay type: functional; summary of the method: as §1
Mus musculus [10] = experiment: Antagonism of apomorphine induced climbing was determined in female swiss -Webster mice after (i.p.) +SKF525A administration of 10 mg/kg; assay type: functional; details: route intraperitoneal; summary of the method: as §1
Mus musculus [11] = experiment: Antagonism of apomorphine induced climbing was determined in female swiss -Webster mice after (i.p.) +SKF525A administration of 2.5 mg/kg; assay type: functional; details: route intraperitoneal; summary of the method: as §1
Mus musculus [12] = experiment: Antagonism of apomorphine induced climbing was determined in female swiss -Webster mice after (i.p.) +SKF525A administration of 20 mg/kg; assay type: functional; details: route intraperitoneal; summary of the method: as §1
Mus musculus [13] = experiment: Antagonism of apomorphine induced climbing was determined in female swiss -Webster mice after (i.p.) +SKF525A administration of 5 mg/kg; assay type: functional; details: route intraperitoneal; summary of the method: as §1
Mus musculus [14] = experiment: Antagonism of apomorphine induced climbing was determined in female swiss -Webster mice after (p.o.) +SKF525A administration of 5 mg/kg; assay type: functional; details: route oral; summary of the method: as §1
Mus musculus [15] = experiment: Antagonism of apomorphine induced climbing was determined in female swiss -Webster mice after (po) administration of 10 mg/kg; assay type: functional; summary of the method: as §1

Sequence of D(2) dopamine receptor (Rattus norvegicus) (P61169 whole entry): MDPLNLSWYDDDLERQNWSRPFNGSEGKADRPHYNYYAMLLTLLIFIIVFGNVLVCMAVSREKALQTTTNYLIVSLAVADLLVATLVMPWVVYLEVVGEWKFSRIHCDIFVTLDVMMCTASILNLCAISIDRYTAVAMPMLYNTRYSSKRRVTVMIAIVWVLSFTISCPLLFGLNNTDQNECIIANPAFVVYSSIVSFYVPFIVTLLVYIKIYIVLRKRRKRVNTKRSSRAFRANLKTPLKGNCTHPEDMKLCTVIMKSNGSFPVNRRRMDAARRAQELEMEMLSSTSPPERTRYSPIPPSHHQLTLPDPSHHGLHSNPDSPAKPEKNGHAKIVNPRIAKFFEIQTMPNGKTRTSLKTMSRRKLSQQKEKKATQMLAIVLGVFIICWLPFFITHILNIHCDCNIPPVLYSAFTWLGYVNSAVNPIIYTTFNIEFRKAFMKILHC

% displacement of spiropiperidone [1]: 35%
SMILES: CN1CCN(C2=Nc3ccccc3Sc3ccccc32)CC1
Activity (Mus musculus [2]): 0 | Activity (Mus musculus [3]): 21 | Activity (Mus musculus [4]): 18 | Activity (Mus musculus [5]): 9 | Activity (Mus musculus [6]): 3 | Activity (Mus musculus [7]): 21 | Activity (Mus musculus [8]): 0 | Activity (Mus musculus [9]): 14 | Activity (Mus musculus [10]): 18 | Activity (Mus musculus [11]): 23 | Activity (Mus musculus [12]): 3 | Activity (Mus musculus [13]): 21 | Activity (Mus musculus [14]): 23 | Activity (Mus musculus [15]): 8

Source: ChEMBL document CHEMBL1134337, “Behavioral approach to nondyskinetic dopamine antagonists: identification of seroquel” (J Med Chem, 2001)
